The record followed here is ChEMBL document CHEMBL1150815, “Blepharocalyxins C--E, three new dimeric diarylheptanoids, and related compounds from the seeds of Alpinia blepharocalyx” (2001).

The structures appear in SMILES notation.

For one test, the system named is HT-1080. In words: Antiproliferative activity against human HT1080 cells by MTT assay. In kind it is functional. The conditions noted are these: read-out: ED50 (the source's name). The method, boiled down: (§1)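 Cells grown in medium with 10% fetal calf serum, 0.1% sodium bicarbonate and 2 mM glutamine. Viability with and without agents measured by MTT assay. 5-Fluorouracil served as positive control. Activity expressed as ED50 in µM.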

Test [1] is described as follows: Antiproliferative activity against mouse Colon 26-L5 cells by MTT assay. In kind it is functional. The settings on record: read-out: ED50 (the source's name). Summed up: as §1

For `Oc1ccc(CC[C@H]2CC=C[C@@H](c3ccc(O)cc3)O2)cc1`, the values for the EC50 (with HT-1080; in test [1]) were 79.4 µM and above 100 µM, respectively.
On the same counts, the results for `Oc1ccc(CC[C@H]2CC=C[C@H](c3ccc(O)cc3)O2)cc1` are 45.3 µM and 71.2 µM.
In the case of `Oc1ccc(CC[C@H]2C[C@H](O)[C@H](O)[C@@H](c3ccc(O)cc3)O2)cc1`, the values for the EC50 (in the test with HT-1080; in test [1]) were above 100 µM and 44.2 µM, respectively.
The matching figures for `Oc1ccc(CC[C@H]2CC(O)C(O)[C@@H](c3ccc(O)cc3)O2)cc1` (mixture of isomers): 83.7 µM and 49.4 µM.
On the same counts, the results for `Oc1ccc(/C=C/[C@H](C[C@@H](O)CCc2ccc(O)cc2)[C@@H]2[C@@H](c3ccc(O)cc3)O[C@@H](CCc3ccc(O)cc3)C[C@@H]2O)cc1` [BLEPHAROCALYXIN C] are 54.3 µM and 29.6 µM.
As for `Oc1ccc(/C=C/[C@@H]2C[C@H](CCc3ccc(O)cc3)O[C@@H]3C[C@H](CCc4ccc(O)cc4)O[C@H](c4ccc(O)cc4)[C@@H]23)cc1` [BLEPHAROCALYXIN D], the EC50 in the test on HT-1080 amounted to 25.7 µM; in test [1], 3.61 µM.
Regarding `COc1cc(O)c([C@@H]2C[C@H](CCc3ccc(O)cc3)O[C@H](c3ccc(O)cc3)[C@H]2[C@H](/C=C/C[C@@H](O)CCc2ccc(O)cc2)c2ccc(O)cc2)c(O)c1C(=O)/C=C/c1ccc(O)cc1` [BLEPHAROCALYXIN E], the EC50 with HT-1080 amounted to 9.02 µM; in test [1], 32.2 µM.
`O=c1[nH]cc(F)c(=O)[nH]1` [FLUOROURACIL]: the results for the EC50 (in the test with HT-1080; in test [1]) were 8 µM and 0.53 µM, respectively.
